Tests used:
[1] = biological target: Mu-type opioid receptor (Rattus norvegicus) (UniProt P33535); experiment: Agonist activity at rat brain Mu-type opioid receptor assessed as [35S]GTPgammaS binding by liquid scintillation counting relative to control; type: functional
Procedure, shortened: (§1)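 Rat brain membranes (15 μg protein/tube) with 0.05 nM [35S]GTPγS and opioids 10^-10–10^-5 M, plus 30 μM GDP, 100 mM NaCl, 3 mM MgCl2, 1 mM EGTA in 50 mM Tris-HCl pH 7.4, 60 min at 30 °C. Started by protein, stopped with ice-cold buffer and GF/B filtration, scintillation counted. Nonspecific binding with 10 μM unlabeled GTPγS; stimulation as % of specific binding over basal (no opioid).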

Mu-type opioid receptor [2] = biological target: T1, Mu-type opioid receptor (Rattus norvegicus, UniProt P33535); experiment: Agonist activity at rat brain mu-opioid receptor assessed as [35S]GTPgammaS binding by liquid scintillation counting; type: functional; procedure, shortened: as §1
T1 sequence (P33535 whole entry): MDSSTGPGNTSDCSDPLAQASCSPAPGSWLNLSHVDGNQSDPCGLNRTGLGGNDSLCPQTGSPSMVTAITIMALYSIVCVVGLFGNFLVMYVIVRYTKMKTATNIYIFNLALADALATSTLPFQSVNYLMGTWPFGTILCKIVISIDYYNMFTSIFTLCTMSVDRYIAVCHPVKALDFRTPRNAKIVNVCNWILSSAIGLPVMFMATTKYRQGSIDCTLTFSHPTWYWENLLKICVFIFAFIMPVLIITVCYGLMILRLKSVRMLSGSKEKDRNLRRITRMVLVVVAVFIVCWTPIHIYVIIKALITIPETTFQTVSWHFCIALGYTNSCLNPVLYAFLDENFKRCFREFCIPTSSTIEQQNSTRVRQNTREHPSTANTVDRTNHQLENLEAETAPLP

[3] = biological target: Delta-type opioid receptor (Rattus norvegicus, UniProt P33533); experiment: Displacement of [3H]Ile-deltorphin-2 from rat brain delta-type opioid receptor by liquid scintillation counting
Delta-type opioid receptor (Rattus norvegicus, UniProt P33533), sequence (P33533 whole entry): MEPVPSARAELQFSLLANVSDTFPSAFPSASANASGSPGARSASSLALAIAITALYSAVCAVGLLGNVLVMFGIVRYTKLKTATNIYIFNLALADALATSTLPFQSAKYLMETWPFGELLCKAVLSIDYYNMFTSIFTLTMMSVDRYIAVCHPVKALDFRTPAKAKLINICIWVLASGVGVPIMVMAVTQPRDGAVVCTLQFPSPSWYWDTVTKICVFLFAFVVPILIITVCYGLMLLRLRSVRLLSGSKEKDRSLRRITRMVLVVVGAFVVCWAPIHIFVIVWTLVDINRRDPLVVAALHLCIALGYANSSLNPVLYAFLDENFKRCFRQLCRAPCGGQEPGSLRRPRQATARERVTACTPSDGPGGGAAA
Procedure, shortened: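 Wistar male rat (250–300 g) brain membranes, 0.2–0.4 mg protein/tube, 2 nM [3H]Ile5,6-deltorphin-2 plus 0.25 mg BSA/tube, competitor 10^-11–10^-5 M, 50 mM Tris-HCl pH 7.4, 45 min at 35 °C. GF/B filtration, ice-cold Tris washes, scintillation counting. Nonspecific binding with 10 μM naloxone; duplicates, one/two-site competition fit for Ki.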

Rattus norvegicus = organism: Rattus norvegicus; experiment: Selectivity ratio of Ki of rat brain delta-type opioid receptor to Ki of rat brain Mu-type opioid receptor
Mu-type opioid receptor [4] = biological target: T1, Mu-type opioid receptor; experiment: Displacement of [3H]DAMGO from rat brain Mu-type opioid receptor by liquid scintillation counting
Procedure, shortened: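 Wistar male rat (250–300 g) brain membrane homogenate, 0.2–0.4 mg protein/tube, with 0.5 nM [3H]DAMGO and competitor 10^-11–10^-5 M in 50 mM Tris-HCl pH 7.4, 1 h at 25 °C. Stopped by GF/C filtration, ice-cold Tris washes, scintillation counted. Nonspecific binding with 10 μM naloxone; duplicate runs, one/two-site competition fit for Ki.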

Mu-type opioid receptor [5] = biological target: Mu-type opioid receptor (Cavia porcellus, UniProt P97266); experiment: Agonist activity at guinea pig ileum Mu-type opioid receptor; type: functional, tissue-based
Mu-type opioid receptor (Cavia porcellus, UniProt P97266), sequence (P97266 whole entry): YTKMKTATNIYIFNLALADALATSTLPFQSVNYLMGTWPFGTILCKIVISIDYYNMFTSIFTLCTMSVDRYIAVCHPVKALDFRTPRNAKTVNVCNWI

Mu-type opioid receptor [6] = biological target: Mu-type opioid receptor (Homo sapiens, UniProt P35372); experiment: Agonist activity at Mu-type opioid receptor; type: functional
Mu-type opioid receptor (Homo sapiens, UniProt P35372), sequence (P35372 whole entry): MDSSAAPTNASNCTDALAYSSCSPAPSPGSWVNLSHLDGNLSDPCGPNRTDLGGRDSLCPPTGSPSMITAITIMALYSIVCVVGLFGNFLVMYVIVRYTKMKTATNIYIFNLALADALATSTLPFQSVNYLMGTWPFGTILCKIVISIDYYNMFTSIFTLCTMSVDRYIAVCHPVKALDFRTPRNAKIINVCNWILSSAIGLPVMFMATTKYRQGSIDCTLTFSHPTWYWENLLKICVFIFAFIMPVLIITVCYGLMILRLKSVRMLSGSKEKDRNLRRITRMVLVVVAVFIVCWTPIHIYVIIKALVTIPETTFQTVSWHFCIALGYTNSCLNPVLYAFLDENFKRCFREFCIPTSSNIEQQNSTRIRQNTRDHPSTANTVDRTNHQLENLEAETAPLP

[7] = biological target: Delta-type opioid receptor (Homo sapiens, UniProt P41143); experiment: Agonist activity at delta-type opioid receptor; type: functional
Delta-type opioid receptor (Homo sapiens, UniProt P41143), sequence (P41143 whole entry): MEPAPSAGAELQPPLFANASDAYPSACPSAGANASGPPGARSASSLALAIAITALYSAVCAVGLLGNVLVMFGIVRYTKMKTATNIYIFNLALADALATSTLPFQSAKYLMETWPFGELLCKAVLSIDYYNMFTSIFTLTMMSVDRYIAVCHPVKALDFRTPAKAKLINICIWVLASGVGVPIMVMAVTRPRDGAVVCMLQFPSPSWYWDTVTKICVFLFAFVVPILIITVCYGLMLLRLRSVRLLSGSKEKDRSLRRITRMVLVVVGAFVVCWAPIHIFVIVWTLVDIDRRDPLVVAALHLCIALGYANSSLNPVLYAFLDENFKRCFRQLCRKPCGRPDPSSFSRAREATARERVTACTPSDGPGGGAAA

Mu-type opioid receptor (Rattus norvegicus), sequence (P33535 whole entry): as the sequence (P33535 whole entry) above

| Structure (SMILES) | Emax [1] [%] | EC50 (Mu-type opioid receptor [2]) [nM] | Ki [3] [nM] | Ratio Ki (Rattus norvegicus) | Ki (Mu-type opioid receptor [4]) [nM] | IC50 (Mu-type opioid receptor [5]) [nM] | IC50 (Mu-type opioid receptor [6]) [nM] | IC50 [7] [nM] |
| --- | --- | --- | --- | --- | --- | --- | --- | --- |
| Cc1cc(O)cc(C)c1C[C@H](N)C(=O)N[C@H](C)C(=O)N[C@@H]1C(=O)N(CC(N)=O)Cc2ccccc2[C@@H]1C | 191 | 36 | 1.7 | 68 | 0.025 | – | – | – |
| Cc1cc(O)cc(C)c1C[C@H](N)C(=O)N[C@H](C)C(=O)N[C@H]1C(=O)N(CC(N)=O)Cc2ccccc2[C@@H]1C | 149 | 9.3 | 24 | 960 | 0.025 | – | – | – |
| Cc1cc(O)cc(C)c1C[C@H](N)C(=O)N[C@H](C)C(=O)N[C@@H]1Cc2ccccc2CN(CC(N)=O)C1=O | 178 | 64.2 | 337 | 1020 | 0.33 | – | – | – |
| Cc1cc(O)cc(C)c1C[C@H](N)C(=O)N[C@H](C)C(=O)N[C@H]1C(=O)N(CC(N)=O)Cc2ccccc2[C@H]1C | 167 | 184 | 490 | 1220 | 0.4 | – | – | – |
| C[C@H](C(=O)NC1Cc2ccccc2CN(CC(N)=O)C1=O)N1Cc2cc(O)ccc2CC(N)C1=O (some centres undefined) | – | – | – | – | – | 3.64 | 20.8 | – |
| Cc1cc(O)cc(C)c1C[C@H](N)C(=O)N[C@H](C)C(=O)N[C@]1(C)Cc2ccccc2CN(CC(N)=O)C1=O | 154 | 288 | 63 | 210 | 0.3 | – | – | – |
| Cc1cc(O)cc(C)c1C[C@H](N)C(=O)N[C@H](C)C(=O)N[C@@H]1C(=O)N(CC(N)=O)Cc2ccccc2[C@H]1C | 130 | 685 | 720 | 51 | 14 | – | – | – |
| Cc1cc(O)cc(C)c1C[C@H](N)C(=O)N[C@H](C)C(=O)N[C@@]1(C)Cc2ccccc2CN(CC(N)=O)C1=O | 159 | 941 | 859 | 187 | 4.6 | – | – | – |
| Cc1cc(O)cc(C)c1C[C@H](N)C(=O)N[C@H](C)C(=O)N[C@H]1Cc2ccccc2CN(CC(N)=O)C1=O | 161 | 18 | 2.4 | 51 | 0.047 | – | – | – |
| C[C@@H](NC(=O)[C@@H](N)Cc1ccc(O)cc1)C(=O)NC1Cc2ccccc2CN(CC(=O)N[C@@H](Cc2ccc(O)cc2)C(=O)N2CCC[C@H]2C(=O)N[C@@H](CO)C(N)=O)C1=O (some centres undefined) | – | – | – | – | – | – | 11 | 17.4 |

Source: ChEMBL document CHEMBL1833812, “Synthesis, biological evaluation, and automated docking of constrained analogues of the opioid peptide H-Dmt-D-Ala-Phe-Gly-NH₂ using the 4- or 5-methyl substituted 4-amino-1,2,4,5-tetrahydro-2-benzazepin-3-one scaffold” (J Med Chem, 2011)
